The text below walks through data of ChEMBL document CHEMBL4387709, “Discovery of Quinoline Analogues as Potent Antivirals against Enterovirus D68 (EV-D68)” (J Med Chem, 2019).

For series [1], the system named is enterovirus D68. The experiment in a line: Antiviral activity against Enterovirus D68 US/IL/14-18956 infected in human RD cells assessed as inhibition of virus-induced cytopathic effect incubated for 5 mins under shaking condition and measured after 3 days by neutral red dye-based photometric method. As to conditions: Enterovirus D, US/IL/14-18956, RD. The format is functional, organism-based. The procedure, abridged: (§1)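 RD cells seeded one day ahead to ~90% confluence, PBS (Mg/Ca) wash, infected at ~MOI 0.01 with EV-D68 in DMEM/2% FBS/30 mM MgCl2 at 33 °C, 5% CO2. Compounds and 1% P/S added after 1 h. Plates shaken ~5 min, held 3 days, viable cells stained with neutral red (66 µg/ml), A540 read. EC50 from dose-response fits, triplicates.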
For orientation: Damage to the host cells serves as the signal in cytopathic effect assays.

The test system of series [2] is A549. In words: Cytotoxicity against human A549 cells after 3 days by neutral red dye-based photometric method. The format is cell-based. As to conditions: a549, 72 h. The procedure, abridged:
(§2)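 Uninfected cells run as in the CPE assay (33 °C, 3 days, same media) with compound. Viability by neutral red staining and 540 nm absorbance. CC50 from dose-response curves, triplicate experiments.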

Series [3] relates to enterovirus D68. In words: Antiviral activity against Enterovirus D68 […] infected in human RD cells assessed as inhibition of virus-induced cytopathic effect incubated for 5 mins under shaking condition and measured after 3 days by neutral red dye-based photometric method. It is filed as functional, organism-based. The following applies: Enterovirus D. The procedure, abridged: as §1

Series [4] deals with enterovirus D68. The experiment in a line: Antiviral activity against Enterovirus D68 US/KY/14-18953 infected in human RD cells assessed as inhibition of virus-induced cytopathic effect incubated for 5 mins under shaking condition and measured after 3 days by neutral red dye-based photometric method. It is filed as functional, organism-based. The following applies: Enterovirus D, US/KY/14-18953, RD. The procedure, abridged: as §1

For series [5], the system named is RD. The experiment in a line: Inhibition of 2C protein in Enterovirus D68 US/KY/14-18953 infected in human RD cells assessed as reduction of VP1 expression at 1 uM measured at 9 hrs post infection by DAPI-staining based microscopy. The format is cell-based. The procedure, abridged: (§3)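 Fixed at 9 hpi (4% formaldehyde), 0.2% Triton X-100 permeabilized, blocked with 10% bovine serum. Stained with rabbit anti-VP1 plus Alexa-488 secondary, nuclei with 300 nM DAPI. Confocal microscopy.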

In series [6] the test system is RD. The experiment in a line: Inhibition of 2C protein in Enterovirus D68 US/KY/14-18953 infected in human RD cells assessed as reduction of viral RNA synthesis at 1 uM measured at 9 hrs post infection by reagent-based RT-qPCR method relative to control. It is filed as cell-based. The procedure, abridged:
(§4)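 DNase-treated. 1.2 µg reverse-transcribed with oligo(dT)18. qPCR run 95 °C 10 min, then 40 cycles of 95 °C 15 s/60 °C 60 s, with melt curve. Compared with DMSO control, one-way ANOVA, mean of two experiments ± SD.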
(Real-time PCR tracks product formation cycle by cycle.)

Series [7] relates to HeLa. The experiment in a line: Cytotoxicity against human HeLa cells after 3 days by neutral red dye-based photometric method. The format is cell-based. As to conditions: 72 h. The procedure, abridged:
as §2

Series [8] deals with enterovirus D68. The experiment in a line: Antiviral activity against Enterovirus D68 US/MO/14-18949 infected in human RD cells assessed as inhibition of virus-induced cytopathic effect incubated for 5 mins under shaking condition and measured after 3 days by neutral red dye-based photometric method. The format is functional, organism-based. As to conditions: Enterovirus D, US/MO/14-18949, RD. The procedure, abridged:
as §1

Series [9] concerns Influenza B virus. The experiment in a line: Antiviral activity against Influenza B virus (B/Brisbane/60/2008) at 10 uM after 2 days by plaque assay. The format is functional, organism-based.
Series [10] has as its system enterovirus D68. The experiment in a line: Antiviral activity against Enterovirus D68 US/MO/14-18947 infected in human SH-SY5Y cells assessed as inhibition of virus-induced cytopathic effect incubated for 5 mins under shaking condition and measured after 3 days by neutral red dye-based photometric method. The following applies: Enterovirus D, US/MO/14-18947, SH-SY5Y. It is filed as functional, organism-based. The procedure, abridged:
(§5)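 Virus at ~MOI 1 applied to SH-SY5Y cells (50% DMEM/50% F-12, 10% FBS) at ~90% confluence in DMEM/2% FBS/30 mM MgCl2 at 33 °C. Compounds added after 1 h with 1% P/S, shaken ~5 min, incubated 3 days. Viability read by neutral red uptake (A540). EC50 fitted from dose-response, triplicate.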

Series [11] has as its system enterovirus D68. The experiment in a line: Antiviral activity against Enterovirus D68 US/KY/14-18953 infected in human A172 cells assessed as inhibition of virus-induced cytopathic effect incubated for 5 mins under shaking condition and measured after 3 days by neutral red dye-based photometric method. It is filed as functional, organism-based. The following applies: Enterovirus D, US/KY/14-18953, A 172. The procedure, abridged:
(§6)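 A172 cells (DMEM, 10% FBS) grown ~90% confluent, infected with EV-D68 at ~MOI 0.3 in DMEM/2% FBS/30 mM MgCl2 and kept at 33 °C. P/S and compounds added 1 h later. Brief orbital shaking, then 3-day incubation. Neutral red staining with 540 nm absorbance. EC50 from best-fit dose-response curves in triplicate.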

Series [12] deals with enterovirus D68. The experiment in a line: Antiviral activity against Enterovirus D68 US/MO/14-18947 infected in human A172 cells assessed as inhibition of virus-induced cytopathic effect incubated for 5 mins under shaking condition and measured after 3 days by neutral red dye-based photometric method. It is filed as functional, organism-based. The following applies: Enterovirus D, US/MO/14-18947, A 172. The procedure, abridged:
as §6

The subject of series [13] is enterovirus D68. In words: Antiviral activity against Enterovirus D68 US/MO/14-18947 infected in human RD cells assessed as inhibition of virus-induced cytopathic effect incubated for 5 mins under shaking condition and measured after 3 days by neutral red dye-based photometric method. The format is functional, organism-based. The following applies: Enterovirus D, US/MO/14-18947, RD. The procedure, abridged:
as §1

For series [14], the system named is RD. In words: Inhibition of 2C protein in Enterovirus D68 US/KY/14-18953 infected in human RD cells assessed as reduction of VP1 expression at 1 uM measured at 9 hrs post infection by Western blot analysis. The format is cell-based. The procedure, abridged:
(§7)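 Equal protein separated and blotted to PVDF. Probed with rabbit anti-VP1 and mouse anti-GAPDH (1:3,000), HRP secondary, chemiluminescent detection. Mean of two independent experiments ± SD.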
Background: A western blot detects proteins with antibodies after separation by electrophoresis.

For series [15], the system named is Influenza A virus. In words: Antiviral activity against Influenza A virus (A/California/07/2009(H1N1)) at 10 uM after 2 days by plaque assay. It is filed as functional, organism-based.
The test system of series [16] is enterovirus D68. The experiment in a line: Antiviral activity against Enterovirus D68 US/KY/14-18953 infected in human SH-SY5Y cells assessed as inhibition of virus-induced cytopathic effect incubated for 5 mins under shaking condition and measured after 3 days by neutral red dye-based photometric method. As to conditions: Enterovirus D, US/KY/14-18953, SH-SY5Y. The format is functional, organism-based. The procedure, abridged: as §5

Series [17] deals with SH-SY5Y. The experiment in a line: Cytotoxicity against human SH-SY5Y cells after 3 days by neutral red dye-based photometric method. The format is cell-based. As to conditions: 72 h. The procedure, abridged:
as §2

The subject of series [18] is A 172. The experiment in a line: Cytotoxicity against human A172 cells after 3 days by neutral red dye-based photometric method. It is filed as cell-based. As to conditions: a 172, 72 h. The procedure, abridged:
as §2

Series [19] in a line: (§8) Cytotoxicity against human RD cells after 3 days by neutral red dye-based photometric method. The format is cell-based. The following applies: RD cells.
Series [20] can be described thus: Selectivity index, ratio of CC50 for human RD cells to EC50 for Enterovirus D68 US/KY/14-18953 infected in human RD cells. The format is toxicity, cell-based. As to conditions: read-out: Ratio CC50/EC50.
Series [21] concerns RD. The experiment in a line: Inhibition of 2C protein in Enterovirus D68 US/KY/14-18953 infected in human RD cells assessed as reduction of viral RNA level at 3 uM measured at 9 hrs post infection by RT-qPCR method relative to control. It is filed as cell-based. The procedure, abridged: as §4
Series [22] concerns RD. In words: Inhibition of 2C protein in Enterovirus D68 US/KY/14-18953 infected in human RD cells assessed as reduction of VP1 expression at 3 uM measured at 9 hrs post infection by DAPI-staining based microscopy. It is filed as cell-based. The procedure, abridged:
as §3

Series [23] deals with RD. The experiment in a line: Inhibition of 2C protein in Enterovirus D68 US/KY/14-18953 infected in human RD cells assessed as reduction of VP1 expression at 3 uM measured at 9 hrs post infection by Western blot analysis. It is filed as cell-based. The procedure, abridged: as §7
A short description of series [24]: Inhibition of sodium channel in rat dorsal root ganglia neurons assessed as reduction in veratridine-induced intracellular calcium influx at 20 to 50 uM after overnight incubation by Fura-2AM dye based fluorescence microscopy. It is filed as cell-based.
Series [25] can be described thus: Inhibition of sodium channel in rat dorsal root ganglia neurons assessed as reduction in veratridine-induced intracellular calcium influx at 2 to 50 uM after overnight incubation by Fura-2AM dye based fluorescence microscopy. It is filed as cell-based.
Series [26] concerns RD. The description is as §8. It is filed as cell-based. The following applies: rd, 72 h.

Active and inactive are the calls of the source. No cut-off for these calls is given here. Where only a bound is given, the exact number is not on record here.

A word on the EC50: it is the concentration that produces a half-maximal response. Broadly, the CC50 is the concentration giving 50% cytotoxicity. A low value points to greater toxicity to the cells. Usually inhibition stands for how much of the control response was suppressed. As to `CN(C)CCNC(=O)c1cc(-c2cccs2)nc2ccccc12`, the EC50 in [1] came out at 60 nM; in series [3] it was 50 nM; in series [4], 40 nM; in series [8], 50 nM; in series [10], 10 nM; in series [11], 20 nM. The EC50 was 100 nM in series [12], 60 nM in series [13] and 100 nM in [16]. The CC50 in [2] came out at 98800 nM; in series [7] it was 51200 nM; in [17] it was 136000 nM; in [18], 73800 nM. The inhibition result in series [5] and in series [14] was “Active” each time. The inhibition in series [6] is > 99%. Moreover, the result in [9] and in series [15] was inactive.

As for `N=C(N)N` [GUANIDINE], the EC50 in series [4] is 219000 nM. The CC50 at 72 h in [19] is > 300000 nM. Moreover, the selectivity ratio in [20] is > 1.4.

As to `CCCCOc1cc(C(=O)NCCN(CC)CC)c2ccccc2n1` [DIBUCAINE], the CC50 in series [2] was 37500 nM; in series [7] it was 36000 nM; in series [17], > 30000 nM; in series [18], > 30000 nM. The EC50 in series [3] is 2000 nM; in [4], 5300 nM; in [8] it was 2900 nM; in series [10], 1900 nM; in series [11] it was 3700 nM; in series [12], 1900 nM. Besides, the EC50 turned out to be 3500 nM in series [13] and 1700 nM in [16]. Also, in [21], the inhibition is 80%. Besides, the outcome in series [9] and in series [15] was inactive. Also, the inhibition entry in [22] and in series [23] was “Active” each time. In addition, the inhibition result in [14] is “inactive”. Further, the “inhibition (INH)” value in series [24] was “Active”.

Consider `CN(C)CCNC(=O)c1cc(-c2ccccc2)nc2ccccc12`, for which the EC50 in [1] is 200 nM; in series [3] it was 600 nM; in series [4] it was 400 nM; in [8], 600 nM; in series [10], 200 nM; in [11], 400 nM. Besides, the EC50 in series [12] was found to be 300 nM; in series [13] it was 300 nM; in [16], 400 nM. Further, the CC50 in series [2] was 121000 nM; in series [7] it was 68700 nM; in series [17], > 300000 nM; in [18], 88400 nM. For the same molecule, the inhibition entry in series [5] and in series [14] was “Active” in each case. In [6], the inhibition is > 99%. Moreover, in series [25], the “inhibition (INH)” value was “Not Active”. The result in [9] and in [15] was inactive.

On to `NNC(=O)c1cc(-c2ccccc2)nc2ccccc12`, for which the EC50 in series [4] was 100000 nM. In addition, the CC50 in series [26] is > 300000 nM. Besides, the selectivity ratio in series [20] is > 3.

`CC(C)Oc1cc(C(=O)NCCN2CCCC2)c2ccccc2n1`: the EC50 in series [4] was determined as 1700 nM. Half-maximal cytotoxicity in series [26] (CC50) was put at 36900 nM. Further, the selectivity ratio in series [20] stood at 21.7.
